ChEMBL document CHEMBL5724801, “EUbOPEN Chemogenomics Library - Multiplex” (2024)
“And” between values parts separate entries of the source, which are not always exact repeats. Equal values may be shown once.

How the values were obtained:
[1] = test system: U2OS; assay: Multiplex assay against U2OS; assay type: toxicity, cell-based; conditions: human
Method in brief: (§1)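 Per cents of healthy-nucleus cells form the tubulin, mitochondrial-mass and membrane-permeability phenotype values. Live cells were stained at seeding with Hoechst33342, BioTracker Green Microtubule Cytoskeleton Dye, MitoTracker Red and Annexin V Alexa Fluor 680. After compound addition they were imaged on a CQ1 microscope at 37°C and 5% CO2, and CellPathfinder machine-learning gating split them into Hoechst high-intensity objects or normal cells, normal cells into healthy, pyknosed or fragmented nuclei, and pyknosed cells into mitotic or apoptotic.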

[2] = test system: HEK-293T; assay: Multiplex assay against HEK293T; assay type: toxicity, cell-based; conditions: human; method in brief: as §1
[3] = 24 h, 1 µM, compound concentration 1 uM
[4] = 24 h, 10 µM, compound concentration 10 uM
[5] = 48 h, 1 µM, compound concentration 1 uM
[6] = 48 h, 10 µM, compound concentration 10 uM
[7] = 12 h, 1 µM, compound concentration 1 uM
[8] = 12 h, 10 µM, compound concentration 10 uM

O=C1NCc2ccc3c(-c4cccc(Cl)c4)c[nH]c3c21
Population Mitotic Cells (%) [1, 3]: 65.62% and 80.36%
Population Normal (%) [1, 3]: 100% and 99.43%
Population Pyknosed Nuclei (%) [1, 3]: 29.49% and 32.18%
Population Tubulin-Different-Phenotype (%) [1, 3]: 1.73% and 2.61%
Total Cell Count [1, 3]: 434 and 175
Population Apoptotic (%) [1, 4]: 50% and 28.3%
Population Fragmented Nuclei (%) [1, 4]: 4.05% and 5.47%
Population Healthy Nuclei (%) [1, 4]: 49.22% and 53.12%
Population Hoechst High Intensity Objects (%) [1, 4]: 0.62% and 0%
Population Membrane Permeable-Phenotype (%) [1, 4]: 0.63% and 8.82%
Population Mitochondria Different-Phenotype (%) [1, 4]: 0% and 8.82%
Population Mitotic Cells (%) [1, 4]: 50% and 71.7%
Population Normal (%) [1, 4]: 99.38% and 100%
Population Pyknosed Nuclei (%) [1, 4]: 46.73% and 41.41%
Population Tubulin-Different-Phenotype (%) [1, 4]: 1.27% and 1.47%
Total Cell Count [1, 4]: 323 and 128
Population Apoptotic (%) [1, 5]: 63.69% and 70.59%
Population Fragmented Nuclei (%) [1, 5]: 9.74% and 8.94%
Population Healthy Nuclei (%) [1, 5]: 47.18% and 43.58%
Population Hoechst High Intensity Objects (%) [1, 5]: 0%
Population Membrane Permeable-Phenotype (%) [1, 5]: 1.63% and 6.41%
Population Mitotic Cells (%) [1, 5]: 36.31% and 29.41%
Population Normal (%) [1, 5]: 100%
Population Pyknosed Nuclei (%) [1, 5]: 43.08% and 47.49%
Population Tubulin-Different-Phenotype (%) [1, 5]: 6.52% and 2.56%
Total Cell Count [1, 5]: 390 and 179
Population Apoptotic (%) [1, 6]: 70.56% and 84.62%
Population Fragmented Nuclei (%) [1, 6]: 6.99% and 3.12%
Population Healthy Nuclei (%) [1, 6]: 38.3% and 46.09%
Population Hoechst High Intensity Objects (%) [1, 6]: 0%
Population Membrane Permeable-Phenotype (%) [1, 6]: 2.38% and 6.78%
Population Mitotic Cells (%) [1, 6]: 29.44% and 15.38%
Population Normal (%) [1, 6]: 100%
Population Pyknosed Nuclei (%) [1, 6]: 54.71% and 50.78%
Population Tubulin-Different-Phenotype (%) [1, 6]: 10.32% and 5.08%
Total Cell Count [1, 6]: 329 and 128
Population Apoptotic (%) [2, 7]: 9.74% and 10.57%
Population Fragmented Nuclei (%) [2, 7]: 0.72% and 0.69%
Population Hoechst High Intensity Objects (%) [2, 7]: 0.36% and 0%
Population Membrane Permeable-Phenotype (%) [2, 7]: 0%
Population Mitochondria Different-Phenotype (%) [2, 7]: 41.8% and 23.81%
Population Mitotic Cells (%) [2, 7]: 90.26% and 89.43%
Population Normal (%) [2, 7]: 99.64% and 100%
Population Pyknosed Nuclei (%) [2, 7]: 55.4% and 84.83%
Total Cell Count [2, 7]: 279 and 145
Population Apoptotic (%) [2, 8]: 21.19% and 16.81%
Population Fragmented Nuclei (%) [2, 8]: 1.88% and 2.24%
Population Healthy Nuclei (%) [2, 8]: 27.23% and 13.43%
Population Hoechst High Intensity Objects (%) [2, 8]: 0.47% and 4.29%
Population Membrane Permeable-Phenotype (%) [2, 8]: 0%
Population Mitotic Cells (%) [2, 8]: 78.81% and 83.19%
Population Normal (%) [2, 8]: 99.53% and 95.71%
Population Pyknosed Nuclei (%) [2, 8]: 70.89% and 84.33%
Population Tubulin-Different-Phenotype (%) [2, 8]: 5.17% and 11.11%
Total Cell Count [2, 8]: 214 and 140
Population Apoptotic (%) [2, 3]: 26.79% and 11.65%
Population Fragmented Nuclei (%) [2, 3]: 3.63% and 0.67%
Population Healthy Nuclei (%) [2, 3]: 59.41% and 30.2%
Population Hoechst High Intensity Objects (%) [2, 3]: 0%
Population Membrane Permeable-Phenotype (%) [2, 3]: 0%
Population Mitotic Cells (%) [2, 3]: 73.21% and 88.35%
Population Normal (%) [2, 3]: 100%
Population Pyknosed Nuclei (%) [2, 3]: 36.96% and 69.13%
Population Tubulin-Different-Phenotype (%) [2, 3]: 7.78% and 8.89%
Total Cell Count [2, 3]: 303 and 149
Population Apoptotic (%) [2, 4]: 31.52% and 52.43%
Population Fragmented Nuclei (%) [2, 4]: 1.99% and 3.12%
Population Healthy Nuclei (%) [2, 4]: 24.7% and 16.41%
Population Hoechst High Intensity Objects (%) [2, 4]: 0% and 3.76%
Population Membrane Permeable-Phenotype (%) [2, 4]: 0% and 4.76%
Population Mitochondria Different-Phenotype (%) [2, 4]: 56.45% and 23.81%
Population Mitotic Cells (%) [2, 4]: 68.48% and 47.57%
Population Normal (%) [2, 4]: 100% and 96.24%
Population Pyknosed Nuclei (%) [2, 4]: 73.31% and 80.47%
Population Tubulin-Different-Phenotype (%) [2, 4]: 1.61% and 0%
Total Cell Count [2, 4]: 251 and 133
Population Apoptotic (%) [2, 5]: 20.62% and 21.52%
Population Fragmented Nuclei (%) [2, 5]: 3.28% and 0.63%
Population Healthy Nuclei (%) [2, 5]: 72.22% and 49.69%
Population Hoechst High Intensity Objects (%) [2, 5]: 0.5% and 0%
Population Membrane Permeable-Phenotype (%) [2, 5]: 0.35% and 0%
Population Mitotic Cells (%) [2, 5]: 79.38% and 78.48%
Population Normal (%) [2, 5]: 99.5% and 100%
Population Pyknosed Nuclei (%) [2, 5]: 24.49% and 49.69%
Total Cell Count [2, 5]: 398 and 159
Population Apoptotic (%) [2, 6]: 54.1% and 46.85%
Population Fragmented Nuclei (%) [2, 6]: 4.95% and 2.36%
Population Hoechst High Intensity Objects (%) [2, 6]: 0.45% and 0.78%
Population Membrane Permeable-Phenotype (%) [2, 6]: 0%
Population Mitochondria Different-Phenotype (%) [2, 6]: 83.15% and 38.46%
Population Mitotic Cells (%) [2, 6]: 45.9% and 53.15%
Population Normal (%) [2, 6]: 99.55% and 99.22%
Population Pyknosed Nuclei (%) [2, 6]: 54.95% and 87.4%
Total Cell Count [2, 6]: 223 and 128
